Experimental data from ChEMBL document CHEMBL1287751, “Development of a sphingosine kinase 1 specific small-molecule inhibitor” (Bioorg Med Chem Lett, 2010).
Active and inactive are the calls of the source. The calls are words filed in the database; no cut-off is given here.

What was measured:
Sphingosine kinase 1 [1] = molecular target: T1, Sphingosine kinase 1 (Homo sapiens, UniProt Q9NYA1); experiment: Inhibition of His6x-tagged recombinant sphingosine kinase 1 expressed in HEK293 cells at 10.7 uM; format: cell-based
T1 sequence (Q9NYA1 whole entry): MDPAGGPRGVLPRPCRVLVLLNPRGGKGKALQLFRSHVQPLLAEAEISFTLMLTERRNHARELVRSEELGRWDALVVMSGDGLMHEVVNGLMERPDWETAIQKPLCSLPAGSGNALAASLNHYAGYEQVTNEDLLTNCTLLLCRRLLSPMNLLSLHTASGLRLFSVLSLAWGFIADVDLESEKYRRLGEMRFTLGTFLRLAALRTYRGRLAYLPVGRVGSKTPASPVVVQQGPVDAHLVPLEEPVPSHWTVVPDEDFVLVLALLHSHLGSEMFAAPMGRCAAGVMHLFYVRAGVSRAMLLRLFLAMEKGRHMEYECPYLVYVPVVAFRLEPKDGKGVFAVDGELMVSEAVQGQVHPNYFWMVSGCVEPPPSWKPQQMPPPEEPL
Procedure, shortened: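 Affinity-purified His6X-tagged SphK1, recombinantly overexpressed in HEK293 cells. Substrate was 25 µM D-erythro-sphingosine in SKAAB buffer, without BSA conjugation or Triton X-100 micelles. Compounds screened at 10.7 µM, with DMSO controls at ≤5% of reaction volume. Reported as % inhibition, averages of two separate experiments.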

[2] = Cytotoxicity against human Kusami-3 cells after 48 hrs by sulforhodamine B assay; format: functional, cell-based; conditions: Kusami-3, 48 h
MCF7 [3] = experiment: Cytotoxicity against human tamoxifen-resistant MCF7 cells after 48 hrs by sulforhodamine B assay; format: functional, cell-based; conditions: MCF7, 48 h
U-251 = experiment: Cytotoxicity against human U251 cells after 48 hrs by sulforhodamine B assay; format: functional, cell-based; conditions: U-251, 48 h
[4] = Cytotoxicity against human NCI/ADR cells after 48 hrs by sulforhodamine B assay; format: functional, cell-based; conditions: NCI/ADR-RES
MCF7 [5] = experiment: Cytotoxicity against human MCF7 cells after 48 hrs by sulforhodamine B assay; format: functional, cell-based; conditions: MCF7, 48 h
HL-60 [6] = experiment: Cytotoxicity against VCR-resistance human HL60 cells after 48 hrs by sulforhodamine B assay; format: functional, cell-based; conditions: HL-60, 48 h
[7] = Cytotoxicity against human KG1a cells after 48 hrs by sulforhodamine B assay; format: functional, cell-based; conditions: KG-1a
[8] = molecular target: T2, Sphingosine kinase 2 (Homo sapiens) (UniProt Q9NRA0); experiment: Inhibition of sphingosine kinase 2 up to 25 uM
T2 sequence (whole entry): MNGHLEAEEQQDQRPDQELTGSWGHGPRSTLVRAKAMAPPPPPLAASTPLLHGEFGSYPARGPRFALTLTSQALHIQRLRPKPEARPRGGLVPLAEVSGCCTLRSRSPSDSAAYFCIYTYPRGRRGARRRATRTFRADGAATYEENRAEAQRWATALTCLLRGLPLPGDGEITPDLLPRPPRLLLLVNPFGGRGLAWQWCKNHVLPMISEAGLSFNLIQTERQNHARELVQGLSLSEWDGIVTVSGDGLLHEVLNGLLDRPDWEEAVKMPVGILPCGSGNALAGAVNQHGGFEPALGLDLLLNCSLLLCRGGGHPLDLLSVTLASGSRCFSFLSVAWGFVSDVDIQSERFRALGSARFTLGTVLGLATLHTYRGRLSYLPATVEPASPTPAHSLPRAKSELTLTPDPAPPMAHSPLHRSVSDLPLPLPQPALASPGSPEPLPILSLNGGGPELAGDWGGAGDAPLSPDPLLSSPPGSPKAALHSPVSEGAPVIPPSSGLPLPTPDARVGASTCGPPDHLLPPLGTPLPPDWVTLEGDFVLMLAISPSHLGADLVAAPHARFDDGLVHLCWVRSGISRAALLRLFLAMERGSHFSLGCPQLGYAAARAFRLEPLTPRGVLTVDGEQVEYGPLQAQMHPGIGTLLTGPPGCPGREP
Procedure, shortened: (§1)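 SphK2 activity assay in SKAAB buffer supplemented with 1 M KCl. Substrate was D-erythro-sphingosine delivered without BSA or Triton X-100. DMSO ≤5% of reaction volume.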

A549 = experiment: Ratio of compound cytotoxicity at 1 uM to SKI-I cytotoxicity for human A549 cells
NCI-H460 = experiment: Cytotoxicity against human H460 cells after 48 hrs by sulforhodamine B assay; format: functional, cell-based; conditions: NCI-H460, 48 h
BXPC-3 = experiment: Cytotoxicity against human BxPC3 cells after 48 hrs by sulforhodamine B assay; format: functional, cell-based; conditions: BXPC-3, 48 h
SH-SY5Y = experiment: Cytotoxicity against human SH-SY5Y cells after 48 hrs by sulforhodamine B assay; format: functional, cell-based
NCI-H226 = experiment: Cytotoxicity against human NCI-H226 cells after 48 hrs by sulforhodamine B assay; format: functional, cell-based; conditions: NCI-H226, 48 h
Sphingosine kinase 1 [9] = molecular target: T1, Sphingosine kinase 1; experiment: Inhibition of sphingosine kinase 1 in human A549 cells assessed as reduction in sphingosine-1-phosphate cellular level at 1 uM after 48 hrs by thin layer chromatography relative to control; format: cell-based
Procedure, shortened: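 A549 cells treated with 1 µM compound for 48 h. SphK activity assays were run on whole-cell lysates, lipids were separated by thin layer chromatography, and S1P was compared with DMSO-treated controls.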

MIA PaCa-2 = experiment: Cytotoxicity against human MIAPaCa2 cells after 48 hrs by sulforhodamine B assay; format: functional, cell-based; conditions: MIA PaCa-2, 48 h
Sphingosine kinase 1 [10] = molecular target: T1, Sphingosine kinase 1; experiment: Competitive inhibition of recombinant sphingosine kinase 1 using D-erythro-sphingosine as substrate by Lineweaver-Burke plot analysis
Procedure, shortened: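 Recombinant His6X-tagged SphK1, affinity purified from HEK293 overexpression, assayed with varying D-erythro-sphingosine concentrations, with inhibitor absent or at 10 and 17 µM. Sph delivered in SKAAB buffer without BSA conjugation or Triton X-100 micelles. DMSO ≤5% of reaction. Ki and mechanism from linear regression.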

[11] = Cytotoxicity against human U87MG cells after 48 hrs by sulforhodamine B assay; format: functional, cell-based, U-87MG ATCC; conditions: U-87 MG
PANC-1 = experiment: Cytotoxicity against human PANC1 cells after 48 hrs by sulforhodamine B assay; format: functional, cell-based; conditions: PANC-1, 48 h
HL-60 [12] = experiment: Cytotoxicity against human HL60 cells after 48 hrs by sulforhodamine B assay; format: functional, cell-based; conditions: HL-60, 48 h
Sphingosine kinase 1 [13] = molecular target: T1, Sphingosine kinase 1; experiment: Non-competitive inhibition of recombinant sphingosine kinase 1 using ATP as substrate by Lineweaver-Burke plot analysis
[14] = molecular target: T2, Sphingosine kinase 2 (Homo sapiens); experiment: Inhibition of sphingosine kinase 2; procedure, shortened: as §1

Compound: COc1ccc(-c2cc(C(=O)N/N=C/c3ccc(C(C)C)cc3)[nH]n2)cc1
- inhibition (Sphingosine kinase 1 [1]): 15.3%

Compound: COc1ccc(-c2cc(C(=O)N/N=C/c3ccc(O)cc3O)[nH]n2)cc1
- inhibition (Sphingosine kinase 1 [1]): 30.8%

Compound: COc1ccc(-c2cc(C(=O)N/N=C/c3ccc(OC)c(OC)c3)[nH]n2)cc1
- inhibition (Sphingosine kinase 1 [1]): 44.5%

Compound: Cc1ccc(-c2cc(C(=O)N/N=C/c3ccccc3O)[nH]n2)cc1
- inhibition (Sphingosine kinase 1 [1]): 9.8%

Compound: COc1ccc(-c2cc(C(=O)N/N=C(\C)c3ccc(OC)c(OC)c3)[nH]n2)cc1
- IC50 [2]: 200 nM
- IC50 (MCF7 [3]): 1800 nM
- IC50 (U-251): 500 nM
- IC50 [4]: 1500 nM
- IC50 (MCF7 [5]): 1300 nM
- IC50 (HL-60 [6]): 200 nM
- IC50 [7]: 500 nM
- inhibition [8]: inactive
- cytotoxicity ratio (A549): 1.37
- IC50 (NCI-H460): 300 nM
- IC50 (BXPC-3): 200 nM
- IC50 (SH-SY5Y): 300 nM
- IC50 (NCI-H226): 300 nM
- inhibition (Sphingosine kinase 1 [9]): Active
- IC50 (MIA PaCa-2): 100 nM
- inhibition (Sphingosine kinase 1 [1]): 59.6%
- Ki (Sphingosine kinase 1 [10]): 1330 nM
- IC50 [11]: 600 nM
- IC50 (PANC-1): 100 nM
- IC50 (HL-60 [12]): 200 nM
- inhibition (Sphingosine kinase 1 [13]): Active

Compound: COc1ccc(-c2cc(C(=O)N/N=C/c3cc(O)cc(O)c3)[nH]n2)cc1
- inhibition (Sphingosine kinase 1 [1]): 12.5%

Compound: O=C(N/N=C/c1cccc(O)c1)c1cc(-c2ccc3ccccc3c2)n[nH]1
- inhibition (Sphingosine kinase 1 [1]): 25.1%

Compound: COc1ccc(-c2cc(C(=O)N/N=C(\C)c3ccc(Cl)cc3)[nH]n2)cc1
- inhibition (Sphingosine kinase 1 [1]): 46.8%

Compound: COc1ccc(-c2cc(C(=O)N/N=C/c3ccc(O)cc3)[nH]n2)cc1
- inhibition (Sphingosine kinase 1 [1]): 14.3%

Compound: COc1ccc(-c2cc(C(=O)N/N=C/c3ccccc3O)[nH]n2)cc1
- inhibition (Sphingosine kinase 1 [1]): 33.5%

Compound: O=C(N/N=C/c1ccc(O)cc1O)c1cc(-c2ccc3ccccc3c2)n[nH]1
- inhibition (Sphingosine kinase 1 [1]): 39.5%

Compound: O=C(N/N=C/c1ccccc1O)c1cc(-c2ccccc2)n[nH]1
- inhibition (Sphingosine kinase 1 [1]): 11.9%

Compound: COc1ccc(/C(C)=N/NC(=O)c2cc(-c3ccc(C)cc3)n[nH]2)cc1OC
- inhibition (Sphingosine kinase 1 [1]): 21.8%

Compound: O=C(N/N=C/c1ccc(O)cc1)c1cc(-c2ccc3ccccc3c2)n[nH]1
- inhibition (Sphingosine kinase 1 [1]): 28%

Compound: O=C(N/N=C/c1ccccc1O)c1cc(-c2ccc3ccccc3c2)n[nH]1
- inhibition (Sphingosine kinase 1 [1]): 59.3%

Compound: COc1ccc(-c2cc(C(=O)N/N=C/c3ccc4ccccc4c3)[nH]n2)cc1
- inhibition (Sphingosine kinase 1 [1]): 52.5%

Compound: COc1ccc(-c2cc(C(=O)N/N=C/c3ccc(F)cc3)[nH]n2)cc1
- inhibition (Sphingosine kinase 1 [1]): 27.4%

Compound: CCN(CC)c1ccc(/C=N/NC(=O)c2cc(-c3ccc(OC)cc3)n[nH]2)cc1
- inhibition (Sphingosine kinase 1 [1]): 38%

Compound: COc1ccc(-c2cc(C(=O)N/N=C/c3cccc(O)c3)[nH]n2)cc1
- inhibition (Sphingosine kinase 1 [1]): 15.5%

Compound: O=C(N/N=C/c1c(O)ccc2ccccc12)c1cc(-c2ccc3ccccc3c2)n[nH]1
- inhibition (Sphingosine kinase 1 [9]): Active
- Ki (Sphingosine kinase 1 [10]): 1060 nM
- inhibition [14]: Dose-dependent effect
